ChEMBL document CHEMBL4184332, “Discovery of Novel Nonsteroidal Anti-Inflammatory Drugs and Carbonic Anhydrase Inhibitors Hybrids (NSAIDs-CAIs) for the Management of Rheumatoid Arthritis” (J Med Chem, 2018)
Calls of active or inactive are those of the source.

Tests used:
[1] = target: T1, Carbonic anhydrase 2 (Homo sapiens, UniProt P00918); assay: Potency index, ratio of acetazolamide Ki to test compound Ki for recombinant human carbonic anhydrase-2
In short: (§1)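 Recombinant human CA, made in house, in a stopped-flow CO₂ hydration assay. Conditions: 20 mM Hepes pH 7.5, 20 mM Na₂SO₄, 0.2 mM phenol red read at 557 nm, CO₂ 1.7-17 mM. Enzyme and inhibitor were preincubated 15 min at room temperature. Initial rates were corrected for the uncatalyzed rate. Ki came from nonlinear least squares, mean of three measurements. The ratio uses the acetazolamide Ki.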

[2] = tested on: Rattus norvegicus; assay: Antiarthritic activity in CFA-induced Sprague-Dawley rat rheumatoid arthritis model assessed as increase in tolerated weight on ipsilateral paw at 1 mg/kg, po measured up to 60 mins by paw pressure test; type: functional, organism-based
In short: (§2)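 Rats: Sprague Dawley, 200-250 g, given 50 μl CFA intra-articularly into the tibiotarsal joint; controls got saline. On day 14, compounds in 1% CMC were given orally. An analgesimeter applied increasing pressure to the dorsal hind paw with a blunt conical probe until vocalization or withdrawal, read in grams, cut-off 120 g. Rats below 40 g or above 75 g before dosing were excluded. Values are mean (S.E.M.) of 8 rats from 2 experiments.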

[3] = target: T1, Carbonic anhydrase 2; assay: Inhibition of recombinant human carbonic anhydrase-2 incubated for 15 mins by stopped-flow CO2 hydrase assay
[4] = tested on: Rattus norvegicus; assay: Antiarthritic activity in CFA-induced Sprague-Dawley rat rheumatoid arthritis model assessed as tolerated weight on ipsilateral paw at 1 mg/kg, po measured at 15 mins by paw pressure test (reference value: 43.5 +/- 0.5 g); type: functional; in short: as §2
[5] = tested on: Rattus norvegicus; assay: Antiarthritic activity in CFA-induced Sprague-Dawley rat rheumatoid arthritis model assessed as tolerated weight on ipsilateral paw at 0.1 mg/kg, po measured up to 30 mins by paw pressure test (reference value: 43.5 +/- 0.5 g); type: functional; in short: as §2
[6] = target: Carbonic anhydrase 9 (Homo sapiens, UniProt Q16790); assay: Inhibition of recombinant human carbonic anhydrase-9 catalytic domain incubated for 15 mins by stopped-flow CO2 hydrase assay
[7] = tested on: Rattus norvegicus; assay: Antiarthritic activity in CFA-induced Sprague-Dawley rat rheumatoid arthritis model assessed as increase in tolerated weight on ipsilateral paw at 10 mg/kg, po measured at 15 mins by paw pressure test; type: functional, organism-based; in short: as §2
[8] = target: Carbonic anhydrase 4 (Homo sapiens, UniProt P22748); assay: Inhibition of recombinant human carbonic anhydrase-4 incubated for 15 mins by stopped-flow CO2 hydrase assay
[9] = tested on: Rattus norvegicus; assay: Antiarthritic activity in CFA-induced Sprague-Dawley rat rheumatoid arthritis model assessed as difference between weight burden on contralateral and ipsilateral paw at 10 mg/kg, po measured at 30 mins by incapacitance test (reference value: 54.2 +/- 5.1 g); type: functional
[10] = tested on: Rattus norvegicus; assay: Antiarthritic activity in CFA-induced Sprague-Dawley rat rheumatoid arthritis model assessed as tolerated weight on ipsilateral paw at 1 mg/kg, po measured at 30 mins by paw pressure test (reference value: 43.5 +/- 0.5 g); type: functional; in short: as §2
[11] = tested on: Rattus norvegicus; assay: Antiarthritic activity in CFA-induced Sprague-Dawley rat rheumatoid arthritis model assessed as tolerated weight on ipsilateral paw at 10 mg/kg, po measured up to 30 mins by paw pressure test (reference value: 43.5 +/- 0.5 g); type: functional; in short: as §2
[12] = tested on: Rattus norvegicus; assay: Antiarthritic activity in CFA-induced Sprague-Dawley rat rheumatoid arthritis model assessed as decrease in difference between weight burden on contralateral and ipsilateral paw at 10 mg/kg, po measured up to 75 mins by incapacitance test; type: functional, organism-based
[13] = tested on: Rattus norvegicus; assay: Antiarthritic activity in CFA-induced Sprague-Dawley rat rheumatoid arthritis model assessed as difference between weight burden on contralateral and ipsilateral paw at 1 mg/kg, po measured at 30 mins by incapacitance test (reference value: 54.2 +/- 5.1 g); type: functional
[14] = target: T2, Carbonic anhydrase 1 (Homo sapiens, UniProt P00915); assay: Inhibition of recombinant human carbonic anhydrase-1 incubated for 15 mins by stopped-flow CO2 hydrase assay
Target sequence in this assay (P00915 whole entry): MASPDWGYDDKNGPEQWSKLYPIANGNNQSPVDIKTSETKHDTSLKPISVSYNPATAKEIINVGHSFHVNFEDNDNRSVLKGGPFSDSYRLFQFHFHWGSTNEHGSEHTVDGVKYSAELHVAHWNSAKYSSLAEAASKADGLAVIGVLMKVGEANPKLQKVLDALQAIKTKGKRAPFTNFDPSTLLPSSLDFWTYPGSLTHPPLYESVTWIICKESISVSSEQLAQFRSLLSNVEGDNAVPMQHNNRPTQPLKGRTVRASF

[15] = tested on: Rattus norvegicus; assay: Antiarthritic activity in CFA-induced Sprague-Dawley rat rheumatoid arthritis model assessed as tolerated weight on ipsilateral paw at 0.1 mg/kg, po measured at 15 mins by paw pressure test (reference value: 43.5 +/- 0.5 g); type: functional; in short: as §2
[16] = tested on: Rattus norvegicus; assay: Antiarthritic activity in CFA-induced Sprague-Dawley rat rheumatoid arthritis model assessed as increase in tolerated weight on ipsilateral paw at 10 mg/kg, po measured up to 75 mins by paw pressure test; type: functional, organism-based; in short: as §2
[17] = tested on: Rattus norvegicus; assay: Antiarthritic activity in po dosed CFA-induced Sprague-Dawley rat rheumatoid arthritis model assessed as decrease in difference between weight burden on contralateral and ipsilateral paw measured up to 60 mins by incapacitance test; type: functional, organism-based
[18] = organism: Rattus norvegicus; assay: Change in pain threshold of contralateral paw of CFA-induced Sprague-Dawley rat rheumatoid arthritis model by paw pressure test; type: organism-based; settings: in vivo; in short: as §2
[19] = target: Carbonic anhydrase 12 (Homo sapiens, UniProt O43570); assay: Inhibition of recombinant human carbonic anhydrase-12 incubated for 15 mins by stopped-flow CO2 hydrase assay
[20] = tested on: Rattus norvegicus; assay: Antiarthritic activity in CFA-induced Sprague-Dawley rat rheumatoid arthritis model assessed as increase in tolerated weight on ipsilateral paw at 0.1 mg/kg, po measured up to 45 mins by paw pressure test; type: functional, organism-based; in short: as §2
[21] = target: T2, Carbonic anhydrase 1; assay: Potency index, ratio of acetazolamide Ki to test compound Ki for recombinant human carbonic anhydrase-1; in short: as §1
Target sequence in this assay (P00915 2-261 limits assumed): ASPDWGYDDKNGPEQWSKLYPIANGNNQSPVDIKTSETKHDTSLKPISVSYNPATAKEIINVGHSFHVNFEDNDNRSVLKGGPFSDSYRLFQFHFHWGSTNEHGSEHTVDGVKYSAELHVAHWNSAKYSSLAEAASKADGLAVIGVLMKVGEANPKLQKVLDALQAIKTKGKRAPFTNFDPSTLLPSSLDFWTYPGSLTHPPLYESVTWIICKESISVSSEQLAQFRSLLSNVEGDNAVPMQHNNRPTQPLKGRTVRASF

[22] = tested on: Rattus norvegicus; assay: Antiarthritic activity in CFA-induced Sprague-Dawley rat rheumatoid arthritis model assessed as decrease in difference between weight burden on contralateral and ipsilateral paw at 6.2 mg/kg, po measured up to 75 mins by incapacitance test; type: functional, organism-based
[23] = tested on: Rattus norvegicus; assay: Antiarthritic activity in CFA-induced Sprague-Dawley rat rheumatoid arthritis model assessed as increase in tolerated weight on ipsilateral paw at 6.2 mg/kg, po measured at 15 mins by paw pressure test; type: functional, organism-based; in short: as §2
[24] = tested on: Rattus norvegicus; assay: Antiarthritic activity in CFA-induced Sprague-Dawley rat rheumatoid arthritis model assessed as increase in tolerated weight on ipsilateral paw at 5.8 mg/kg, po measured at 15 mins by paw pressure test; type: functional, organism-based; in short: as §2
[25] = tested on: Rattus norvegicus; assay: Antiarthritic activity in CFA-induced Sprague-Dawley rat rheumatoid arthritis model assessed as decrease in difference between weight burden on contralateral and ipsilateral paw at 5.8 mg/kg, po measured up to 75 mins by incapacitance test; type: functional, organism-based
[26] = tested on: Rattus norvegicus; assay: Antiarthritic activity in CFA-induced Sprague-Dawley rat rheumatoid arthritis model assessed as tolerated weight on ipsilateral paw at 10 mg/kg, po measured at 15 mins by paw pressure test (reference value: 43.5 +/- 0.5 g); type: functional; in short: as §2
[27] = tested on: Rattus norvegicus; assay: Antiarthritic activity in CFA-induced Sprague-Dawley rat rheumatoid arthritis model assessed as tolerated weight on ipsilateral paw at 1 mg/kg, po measured up to 30 mins by paw pressure test (reference value: 43.5 +/- 0.5 g); type: functional; in short: as §2
[28] = tested on: Rattus norvegicus; assay: Antiarthritic activity in CFA-induced Sprague-Dawley rat rheumatoid arthritis model assessed as decrease in difference between weight burden on contralateral and ipsilateral paw at 0.1 mg/kg, po measured up to 75 mins by incapacitance test; type: functional, organism-based
[29] = tested on: Rattus norvegicus; assay: Antiarthritic activity in CFA-induced Sprague-Dawley rat rheumatoid arthritis model assessed as difference between weight burden on contralateral and ipsilateral paw at 1 mg/kg, po measured at 15 to 30 mins by incapacitance test (reference value: 54.2 +/- 5.1 g); type: functional
[30] = tested on: Rattus norvegicus; assay: Antiarthritic activity in CFA-induced Sprague-Dawley rat rheumatoid arthritis model assessed as tolerated weight on ipsilateral paw at 10 mg/kg, po measured at 30 mins by paw pressure test (reference value: 43.5 +/- 0.5 g); type: functional; in short: as §2
[31] = tested on: Rattus norvegicus; assay: Antiarthritic activity in po dosed CFA-induced Sprague-Dawley rat rheumatoid arthritis model assessed as increase in tolerated weight on ipsilateral paw measured up to 60 mins by paw pressure test; type: functional, organism-based; in short: as §2
[32] = tested on: Rattus norvegicus; assay: Antiarthritic activity in CFA-induced Sprague-Dawley rat rheumatoid arthritis model assessed as difference between weight burden on contralateral and ipsilateral paw at 10 mg/kg, po measured at 15 to 30 mins by incapacitance test (reference value: 54.2 +/- 5.1 g); type: functional
[33] = tested on: Rattus norvegicus; assay: Antiarthritic activity in CFA-induced Sprague-Dawley rat rheumatoid arthritis model assessed as decrease in difference between weight burden on contralateral and ipsilateral paw at 10 mg/kg, po measured up to 60 mins by incapacitance test; type: functional, organism-based
[34] = tested on: Rattus norvegicus; assay: Antiarthritic activity in CFA-induced Sprague-Dawley rat rheumatoid arthritis model assessed as difference between weight burden on contralateral and ipsilateral paw at 0.1 mg/kg, po measured at 15 to 30 mins by incapacitance test (reference value: 54.2 +/- 5.1 g); type: functional
[35] = tested on: Rattus norvegicus; assay: Antiarthritic activity in CFA-induced Sprague-Dawley rat rheumatoid arthritis model assessed as increase in tolerated weight on ipsilateral paw at 1 mg/kg, po measured at 60 mins by paw pressure test; type: functional, organism-based; in short: as §2
[36] = tested on: Rattus norvegicus; assay: Antiarthritic activity in CFA-induced Sprague-Dawley rat rheumatoid arthritis model assessed as decrease in difference between weight burden on contralateral and ipsilateral paw at 0.1 mg/kg, po measured up to 45 mins by incapacitance test; type: functional, organism-based

Carbonic anhydrase 12, sequence (O43570 whole entry): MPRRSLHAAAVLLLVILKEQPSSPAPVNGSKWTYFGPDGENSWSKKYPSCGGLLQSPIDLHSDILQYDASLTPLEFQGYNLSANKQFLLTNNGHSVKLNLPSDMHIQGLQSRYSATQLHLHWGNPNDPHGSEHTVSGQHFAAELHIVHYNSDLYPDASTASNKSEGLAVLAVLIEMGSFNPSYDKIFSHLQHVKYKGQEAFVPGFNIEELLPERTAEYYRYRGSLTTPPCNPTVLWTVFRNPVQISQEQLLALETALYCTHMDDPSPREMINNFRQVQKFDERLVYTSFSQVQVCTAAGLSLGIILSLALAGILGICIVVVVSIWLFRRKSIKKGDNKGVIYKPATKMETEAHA
Carbonic anhydrase 4, sequence (P22748 whole entry): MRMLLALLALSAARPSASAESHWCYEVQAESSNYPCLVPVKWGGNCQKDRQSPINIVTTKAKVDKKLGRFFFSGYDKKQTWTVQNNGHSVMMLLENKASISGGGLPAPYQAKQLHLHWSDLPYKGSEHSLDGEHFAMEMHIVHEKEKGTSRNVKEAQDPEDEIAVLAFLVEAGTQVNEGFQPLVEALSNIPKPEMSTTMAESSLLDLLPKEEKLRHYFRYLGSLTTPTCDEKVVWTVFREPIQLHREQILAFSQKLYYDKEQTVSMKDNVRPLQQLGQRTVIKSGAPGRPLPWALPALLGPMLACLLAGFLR

| Structure (SMILES) | Ki [3] [µM] | Ki [6] [µM] | Ki [8] [µM] | Activity [9] [g] | Activity [13] [g] | Ki [14] [µM] | Activity [16] | Activity [18] | Ki [19] [µM] | other results |
| --- | --- | --- | --- | --- | --- | --- | --- | --- | --- | --- |
| CC(C(=O)NCCc1ccc(S(N)(=O)=O)cc1)c1cccc(C(=O)c2ccccc2)c1 (racemic) | 0.0065 | 0.0393 | 3.01 | 28.6 | 36.8 | 0.0081 | Active | Non-Toxic | 0.054 | Ratio Ki [1]: 1.86; Activity [2]: Active; Activity [4]: 51.7 g; Activity [5]: 50 g; Activity [7]: Active; Activity [10]: 53.3 g; Activity [11]: 56.7 g; Activity [12]: Active; Activity [15]: 50 g; Activity [17]: Dose-dependent effect; Activity [20]: Active |
| CC(C(=O)NCCOc1ccc(S(N)(=O)=O)cc1)c1cccc(C(=O)c2ccccc2)c1 (racemic) | 0.0067 | 0.0765 | 0.0777 |  |  | 0.0213 |  |  | 0.0086 | Ratio Ki [21]: 10 |
| O=C(O)Cc1ccccc1Nc1c(Cl)cccc1Cl |  |  |  |  |  |  |  |  |  | Activity [22]: Active; Activity [23]: Active |
| CC(C(=O)O)c1cccc(C(=O)c2ccccc2)c1 (configuration not stated) |  |  |  |  |  |  |  |  |  | Activity [24]: Active; Activity [25]: Active |
| CC1=C(CC(=O)NCCc2ccc(S(N)(=O)=O)cc2)c2cc(F)ccc2/C1=C/c1ccc([S+](C)[O-])cc1 (configuration not stated) | 0.0273 | 0.0625 | 6.86 |  |  | 0.0649 | Active | Non-Toxic | 0.0944 | Activity [26]: 62.5 g; Activity [4]: 55 g; Activity [27]: 55 g; Activity [28]: inactive; Activity [29]: 22.3 g; Activity [30]: 64.2 g; Activity [31]: Dose-dependent effect; Activity [17]: Dose-dependent effect; Activity [32]: 8.6 g |
| COc1ccc2cc(C(C)C(=O)NCCc3ccc(S(N)(=O)=O)cc3)ccc2c1 (racemic) | 0.0052 | 0.0129 | 6.03 | 29.3 | 34.3 | 0.0191 |  | Non-Toxic | 0.0919 | Activity [33]: Active; Activity [31]: Dose-dependent effect |
| NS(=O)(=O)c1ccc(CCNC(=O)Cc2ccccc2Nc2c(Cl)cccc2Cl)cc1 | 0.0437 | 0.0433 | 8.65 | 14.7 | 20.6 | 0.0684 | Active | Non-Toxic | 0.0902 | Activity [10]: 56.7 g; Activity [34]: 39 g; Activity [30]: 66.3 g; Activity [35]: inactive; Activity [36]: Active; Activity [15]: 52.5 g; Activity [20]: Active |
